Assays:
K562 = experiment: Cytotoxicity against human K562 cells by SRB assay; assay type: functional, cell-based
Method in brief: (§1)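 Cytotoxicity measured in human cancer cell lines (colon HCT116, lung A549, stomach SNU638, breast T47D, prostate PC-3, leukemia K562) by sulforhodamine B protein staining.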

[1] = Cytotoxicity against human SNU638 cells by SRB assay; assay type: functional, cell-based; conditions: SNU-638; method in brief: as §1
A549 = experiment: Cytotoxicity against human A549 cells by SRB assay; assay type: functional, cell-based; method in brief: as §1
T47D = experiment: Cytotoxicity against human T47D cells by SRB assay; assay type: functional, cell-based; method in brief: as §1
PC-3 [2] = experiment: Cytotoxicity against human PC3 cells by SRB assay; assay type: functional, cell-based; method in brief: as §1
HCT-116 = experiment: Cytotoxicity against human HCT116 cells by SRB assay; assay type: functional, cell-based; method in brief: as §1
PC-3 [3] = experiment: Drug metabolism in human PC3 cells assessed as formation of mono, di, or triphosphate at 50 uM after 24 hrs by HPLC-MS analysis; assay type: ADME, cell-based; conditions: pc-3, 24 h
Method in brief: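 PC-3 cells seeded at 5×10^5 per 100 mm dish, grown 24 h, then exposed to 50 µM compound for 24 h. Cells washed with DPBS and extracted in methanol/chloroform with three liquid N₂ freeze–sonication cycles. Water/chloroform phase split at 22,000 g, 4 °C. Dried upper layer analysed by HILIC (ZIC-pHILIC, 10 mM ammonium carbonate/acetonitrile gradient, 35 °C) with ESI ion-trap MS.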

| Structure (SMILES) | IC50 (K562) [µM] | IC50 [1] [µM] | IC50 (A549) [µM] | IC50 (T47D) [µM] | IC50 (PC-3 [2]) [µM] | IC50 (HCT-116) [µM] | Drug metabolism (PC-3 [3]) |
| --- | --- | --- | --- | --- | --- | --- | --- |
| O=c1[nH]c(=O)n(C2[Se][C@H](CO)[C@@H](O)[C@@H]2O)cc1I (stereo partly drawn) | > 100 | > 100 | > 100 | > 100 | > 100 | > 100 | – |
| O=c1[nH]c(=O)n(C2[Se][C@H](CO)[C@@H](O)[C@@H]2F)cc1Br (stereo partly drawn) | > 100 | > 100 | > 100 | > 100 | > 100 | > 100 | – |
| O=c1ccn(C2[Se][C@H](CO)[C@@H](O)[C@@H]2O)c(=O)[nH]1 (stereo partly drawn) | > 100 | > 100 | > 100 | > 100 | > 100 | > 100 | – |
| O=c1[nH]c(=O)n(C2[Se][C@H](CO)[C@@H](O)[C@@H]2O)cc1Br (stereo partly drawn) | > 100 | > 100 | > 100 | > 100 | > 100 | > 100 | – |
| Cc1cn(C2[Se][C@H](CO)[C@@H](O)[C@@H]2F)c(=O)[nH]c1=O (stereo partly drawn) | 76.3 | 77.2 | 76.4 | 65.3 | 88 | 85.2 | – |
| Cc1cn(C2[Se][C@H](CO)[C@@H](O)[C@@H]2O)c(=O)[nH]c1=O (stereo partly drawn) | > 100 | > 100 | > 100 | > 100 | > 100 | > 100 | – |
| Nc1ccn(C2[Se][C@H](CO)[C@@H](O)[C@@H]2F)c(=O)n1 (stereo partly drawn) | 0.63 | 0.14 | 0.47 | 0.79 | 0.58 | 1.1 | metabolite_notdetected |
| [N-]=[N+]=N[C@@H]1C(n2ccc(N)nc2=O)[Se][C@H](CO)[C@H]1O (single isomer, unassigned; (+)) | 62.3 | 85.2 | 80.1 | 78.4 | 75.1 | 78.3 | – |
| O=c1[nH]c(=O)n(C2[Se][C@H](CO)[C@@H](O)[C@@H]2O)cc1Cl (stereo partly drawn) | > 100 | > 100 | > 100 | > 100 | > 100 | > 100 | – |
| O=c1[nH]c(=O)n(C2[Se][C@H](CO)[C@@H](O)[C@@H]2O)cc1F (stereo partly drawn) | > 100 | 60.1 | 55.2 | 67.4 | 66.3 | 56.8 | – |
| O=c1[nH]c(=O)n(C2[Se][C@H](CO)[C@@H](O)[C@@H]2F)cc1F (stereo partly drawn) | 78.5 | 50.1 | 54.2 | 51.1 | 43.1 | 40.1 | – |
| [N-]=[N+]=N[C@@H]1C(n2cc(Cl)c(=O)[nH]c2=O)[Se][C@H](CO)[C@H]1O (stereo partly drawn) | > 100 | > 100 | > 100 | > 100 | > 100 | > 100 | – |
| [N-]=[N+]=N[C@@H]1C(n2cc(F)c(=O)[nH]c2=O)[Se][C@H](CO)[C@H]1O (single isomer, unassigned; (+)) | > 100 | > 100 | > 100 | > 100 | > 100 | > 100 | – |
| [N-]=[N+]=N[C@@H]1C(n2cc(I)c(=O)[nH]c2=O)[Se][C@H](CO)[C@H]1O (stereo partly drawn) | > 100 | > 100 | > 100 | > 100 | > 100 | > 100 | – |
| [N-]=[N+]=N[C@@H]1C(n2cc(Br)c(=O)[nH]c2=O)[Se][C@H](CO)[C@H]1O (single isomer, unassigned; (-)) | > 100 | > 100 | > 100 | > 100 | > 100 | > 100 | – |
| O=c1ccn(C2[Se][C@H](CO)[C@@H](O)[C@@H]2F)c(=O)[nH]1 (single isomer, unassigned; (-)) | > 100 | > 100 | > 100 | > 100 | > 100 | > 100 | – |
| O=c1[nH]c(=O)n(C2[Se][C@H](CO)[C@@H](O)[C@@H]2F)cc1Cl (single isomer, unassigned; (+)) | > 100 | 76.3 | 82.1 | 77.1 | > 100 | 80.2 | – |
| Nc1ccn(C2[Se][C@H](CO)[C@@H](O)[C@@H]2O)c(=O)n1 (stereo partly drawn) | 86.6 | 4.72 | 8.83 | 8.91 | 4.54 | 7.13 | – |
| Cc1cn(C2[Se][C@H](CO)[C@@H](O)[C@@H]2N=[N+]=[N-])c(=O)[nH]c1=O (single isomer, unassigned; (+)) | > 100 | > 100 | > 100 | > 100 | > 100 | > 100 | – |
| O=c1[nH]c(=O)n(C2[Se][C@H](CO)[C@@H](O)[C@@H]2F)cc1I (stereo partly drawn) | > 100 | > 100 | > 100 | > 100 | > 100 | > 100 | – |
| [N-]=[N+]=N[C@@H]1C(n2ccc(=O)[nH]c2=O)[Se][C@H](CO)[C@H]1O (stereo partly drawn) | > 100 | > 100 | > 100 | > 100 | > 100 | > 100 | – |
| Nc1ccn([C@@H]2O[C@H](CO)[C@@H](O)[C@@H]2O)c(=O)n1 [CYTARABINE] | – | 0.15 | – | – | – | – | – |
